Holding throughout (type): functional
For experiment [1], the system named is Staphylococcus aureus. The experiment is described as follows: Inhibition of protein synthesis in Staphylococcus aureus ATCC 29213 assessed as [3H]aminoacid incorporation.
The subject of experiment [2] is Staphylococcus aureus. The experiment is described as follows: Inhibition of RNA synthesis in Staphylococcus aureus ATCC 29213 assessed as [3H]uridine incorporation. Summed up: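 Log-phase cells exposed in duplicate to compound at 5x MIC; labelled-precursor uptake measured over 15 min, stopped with 10% trichloroacetic acid. Incorporation expressed as percent of untreated control (taken as 100%).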

Experiment [3] concerns Streptococcus pneumoniae. The experiment in a line: Antibacterial activity against Streptococcus pneumoniae ATCC BAA-255 with ParE T172I mutation after 18 to 20 hrs. Summed up: (§1)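 MICs followed CLSI guidelines. Strains were grown overnight at 35°C on solid medium. Inocula were prepared with a Prompt system. Compounds were serially diluted twofold in 100% DMSO at 200x and diluted 1:200 into medium, for a final 0.5% DMSO. Plates were incubated at 35°C for 18 to 20 h and read visually. A twofold MIC variation was taken as assay error.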

The test system of experiment [4] is Staphylococcus aureus. The experiment in a line: Antibacterial activity against Staphylococcus aureus ATCC 29213 without plasmid.
Experiment [5] relates to Streptococcus pneumoniae. The experiment in a line: Antibacterial activity against Streptococcus pneumoniae ATCC BAA-255 with ParE T172A mutation after 18 to 20 hrs. Summed up:
as §1

Experiment [6] has as its system Staphylococcus aureus. The experiment in a line: Antibacterial activity against Staphylococcus aureus ATCC 29213 with GyrB T173I mutation without plasmid.
In experiment [7] the test system is Streptococcus pneumoniae. The experiment is described as follows: Antibacterial activity against novobiocin-resistant Streptococcus pneumoniae ATCC BAA-255 with GyrB S127L mutation after 18 to 20 hrs. In a few lines:
as §1

In experiment [8] the test system is Haemophilus influenzae. The experiment is described as follows: Antibacterial activity against novobiocin-resistant Haemophilus influenzae ATCC 51907 with GyrB R140L mutation after 18 to 20 hrs. Summed up: as §1
The test system of experiment [9] is Staphylococcus aureus. The experiment in a line: Antibacterial activity against Staphylococcus aureus ATCC 29213 with GyrB T173N mutation without plasmid.
Experiment [10] concerns Enterococcus faecalis. The experiment is described as follows: Antibacterial activity against Enterococcus faecalis ATCC 29212 after 18 to 20 hrs. In a few lines:
as §1

Experiment [11] concerns Staphylococcus aureus. The experiment is described as follows: Antibacterial activity against Staphylococcus aureus ATCC 29213 with GyrB T173I mutation after 18 to 20 hrs. In a few lines:
as §1

In experiment [12] the test system is Staphylococcus aureus. The experiment in a line: Antibacterial activity against Staphylococcus aureus ATCC 29213 with GyrB T173N and GrlB T166A mutation after 18 to 20 hrs. In a few lines: as §1
In experiment [13] the test system is Enterococcus faecalis. The experiment is described as follows: Antibacterial activity against Enterococcus faecalis ATCC 29212 with GyrB T167A and ParE T169A mutation after 18 to 20 hrs. In a few lines: as §1
The test system of experiment [14] is Staphylococcus aureus. The experiment in a line: Antibacterial activity against Staphylococcus aureus ATCC 29213 carrying plasmid expressing GyrB T173I mutant.
Experiment [15] has as its system Streptococcus pneumoniae. The experiment in a line: Antibacterial activity against Streptococcus pneumoniae ATCC BAA-255 with GyrB T172A and ParE T172A mutation after 18 to 20 hrs. In a few lines:
as §1

The test system of experiment [16] is Staphylococcus aureus. The experiment is described as follows: Antibacterial activity against Staphylococcus aureus ATCC 29213 carrying plasmid expressing wild type GyrB.
Experiment [17] deals with Staphylococcus aureus. The experiment is described as follows: Antibacterial activity against Staphylococcus aureus ATCC 29213 carrying plasmid expressing GyrB R144I mutant.
Experiment [18] relates to Haemophilus influenzae. The experiment is described as follows: Antibacterial activity against novobiocin-resistant Haemophilus influenzae ATCC 51907 with GyrB R140H mutation after 18 to 20 hrs. Summed up: as §1
For experiment [19], the system named is Haemophilus influenzae. The experiment in a line: Antibacterial activity against novobiocin-resistant Haemophilus influenzae ATCC 51907 with GyrB R140C mutation after 18 to 20 hrs. Summed up:
as §1

Experiment [20] concerns Streptococcus pneumoniae. The experiment in a line: Antibacterial activity against Streptococcus pneumoniae ATCC BAA-255 after 18 to 20 hrs. In a few lines: as §1
In experiment [21] the test system is Haemophilus influenzae. The experiment in a line: Antibacterial activity against Haemophilus influenzae ATCC 51907 after 18 to 20 hrs. Summed up:
as §1

In experiment [22] the test system is Enterococcus faecalis. The experiment is described as follows: Antibacterial activity against Enterococcus faecalis ATCC 29212 with ParE T169A mutation after 18 to 20 hrs. In a few lines: as §1
Experiment [23] deals with Staphylococcus aureus. The experiment in a line: Antibacterial activity against Staphylococcus aureus ATCC 29213 after 18 to 20 hrs. Summed up:
as §1

For experiment [24], the system named is Enterococcus faecalis. The experiment is described as follows: Antibacterial activity against Enterococcus faecalis ATCC 29212 with GyrB T167I mutation after 18 to 20 hrs. Summed up: as §1
Experiment [25] relates to Enterococcus faecalis. The experiment is described as follows: Antibacterial activity against Enterococcus faecalis ATCC 29212 with GyrB T167I and ParE T169A mutation after 18 to 20 hrs. In a few lines:
as §1

Experiment [26] concerns Enterococcus faecalis. The experiment in a line: Antibacterial activity against Enterococcus faecalis ATCC 29212 with GyrB T167A mutation after 18 to 20 hrs. Summed up:
as §1

Experiment [27] deals with Staphylococcus aureus. The experiment is described as follows: Antibacterial activity against Staphylococcus aureus ATCC 29213 carrying plasmid expressing GyrB T173N mutant.
For experiment [28], the system named is Staphylococcus aureus. The experiment is described as follows: Antibacterial activity against novobiocin-resistant Staphylococcus aureus ATCC 29213 with GyrB R144I mutation after 18 to 20 hrs. Summed up: as §1
The subject of experiment [29] is Staphylococcus aureus. The experiment is described as follows: Antibacterial activity against Staphylococcus aureus ATCC 29213 with GyrB R144I mutation without plasmid.
Experiment [30] has as its system Staphylococcus aureus. The experiment is described as follows: Antibacterial activity against Staphylococcus aureus ATCC 29213 with GyrB T173I and GrlB T166A mutation after 18 to 20 hrs. In a few lines: as §1
Experiment [31] relates to Staphylococcus aureus. The experiment in a line: Antibacterial activity against Staphylococcus aureus ATCC 29213 with GyrB T173N mutation after 18 to 20 hrs. Summed up:
as §1

For experiment [32], the system named is Haemophilus influenzae. The experiment is described as follows: Antibacterial activity against Haemophilus influenzae ATCC 51907 with GyrB T169I mutation after 18 to 20 hrs. In a few lines: as §1

The structures appear in SMILES notation. ≈ marks a conversion by molar mass, not a printed value. Calls of active or inactive are those of the source. The calls are words filed in the database; no cut-off is given here.

For the compound `CO[C@H]1/C=C/O[C@@]2(C)Oc3c(C)c(O)c4c(O)c(c(/C=N/N5CCN(C)CC5)c(O)c4c3C2=O)NC(=O)/C(C)=C\C=C\[C@H](C)[C@H](O)[C@@H](C)[C@@H](O)[C@@H](C)[C@H](OC(C)=O)[C@@H]1C`, the outcome in the experiment on Staphylococcus aureus [1] and with Staphylococcus aureus [2] was Active.

On to `CO[C@@H]1[C@@H](OC(N)=O)[C@@H](O)[C@H](Oc2ccc3c(O)c(NC(=O)c4ccc(O)c(CC=C(C)C)c4)c(=O)oc3c2C)OC1(C)C` [NOVOBIOCIN], for which the MIC turned out to be 0.5 µg/mL (≈ 0.816 µM) in the experiment on Streptococcus pneumoniae [3]; 0.13 µg/mL (≈ 0.212 µM) in the experiment on Staphylococcus aureus [4]; 0.5 µg/mL (≈ 0.816 µM) against Streptococcus pneumoniae [5]; 2 µg/mL (≈ 3.26 µM) against Staphylococcus aureus [6]; 8 µg/mL (≈ 13.1 µM) in the experiment with Streptococcus pneumoniae [7]; 4 µg/mL (≈ 6.53 µM) against Haemophilus influenzae [8]. Further, the MIC worked out at 0.25 µg/mL (≈ 0.408 µM) with Staphylococcus aureus [9]; 8 µg/mL (≈ 13.1 µM) against Enterococcus faecalis [10]; 1 µg/mL (≈ 1.63 µM) in the experiment with Staphylococcus aureus [11]; 0.25 µg/mL (≈ 0.408 µM) with Staphylococcus aureus [12]; 16 µg/mL (≈ 26.1 µM) in the experiment on Enterococcus faecalis [13]; 0.5 µg/mL (≈ 0.816 µM) in the experiment on Staphylococcus aureus [14]. Further, the MIC is 4 µg/mL (≈ 6.53 µM) against Streptococcus pneumoniae [15]; 0.13 µg/mL (≈ 0.212 µM) with Staphylococcus aureus [16]; 8 µg/mL (≈ 13.1 µM) against Staphylococcus aureus [17]; 4 µg/mL (≈ 6.53 µM) in the experiment on Haemophilus influenzae [18]; 8 µg/mL (≈ 13.1 µM) in the experiment on Haemophilus influenzae [19]; 0.5 µg/mL (≈ 0.816 µM) in the experiment with Streptococcus pneumoniae [20]. In addition, the MIC with Haemophilus influenzae [21] is 0.064 µg/mL (≈ 0.104 µM); with Enterococcus faecalis [22], 8 µg/mL (≈ 13.1 µM); against Staphylococcus aureus [23] it was 0.13 µg/mL (≈ 0.212 µM); against Enterococcus faecalis [24], 32 µg/mL (≈ 52.2 µM); in the experiment with Enterococcus faecalis [25] it was 16 µg/mL (≈ 26.1 µM); with Enterococcus faecalis [26], 16 µg/mL (≈ 26.1 µM). Moreover, the MIC in the experiment on Staphylococcus aureus [27] was 0.13 µg/mL (≈ 0.212 µM); against Staphylococcus aureus [28], 8 µg/mL (≈ 13.1 µM); against Staphylococcus aureus [29], 8 µg/mL (≈ 13.1 µM); with Staphylococcus aureus [30] it was 2 µg/mL (≈ 3.26 µM); in the experiment on Staphylococcus aureus [31], 0.25 µg/mL (≈ 0.408 µM); against Haemophilus influenzae [32], 0.25 µg/mL (≈ 0.408 µM).

The values are drawn from ChEMBL document CHEMBL1142193, “Dual targeting of GyrB and ParE by a novel aminobenzimidazole class of antibacterial compounds” (2007).
